Screening data deposited in PubChem BioAssay by Broad Institute.
FN deposit inh: inhibitors of fibronectin matrix deposition, primary screen, AH1F cells, Alexa488-fibronectin fluorescence, plate reader | AH1F fibroblasts, overnight | 350,000 compounds, 0.086% hits | inhibition, % at 12.6 µM;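 active = mean inhibition across replicates of 30% or more, regardless of how many single replicates reach that level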;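 note: positive control wells lacked labelled fibronectin entirely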
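Measured by – fluorescence 485/525 nm · System – AH1F fibroblast monolayer, labelled fibronectin deposition · Amount – 10000 cells per well · Buffer or medium – serum-reduced DMEM (2% serum) · Doses – single dose, pinned · Also added – fluorescent fibronectin at 24 nM final · Schedule – 1 h cell attachment, overnight exposure to compound and label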
Env fusion inh: inhibitors of HIV-1 Env-driven cell-cell fusion, primary screen, HeLa-JRFL effector, CEM21 target cells, luciferase; inhibition, % at 12.3 µM; 360,000 compounds, 1.1% hits; AID 651610, 2012;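 active = mean replicate inhibition score of at least 50 and every replicate individually at or above 50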;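 note: 0% = plate neutral controls and 100% = maraviroc near 300 nM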
PvdQ inh: P. aeruginosa PvdQ acylase inhibitors, primary screen, biochemical, fluorescence, plate reader and imaging, single point; PvdQ acylase [Pseudomonas aeruginosa LESB58]; purified PvdQ acylase; inhibition, % at 10 µM; 340,000 compounds, 0.063% hits; in the data active = inhibition above about 30%, passing the limit was not always enough;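 note: 0% = vehicle neutral wells and 100% = reference inhibitor wells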
PDI inh: inhibitors of human PDI, primary screen, biochemical, turbidity, single point, plate reader; Protein disulfide-isomerase (Homo sapiens), P07237; PDI insulin aggregation turbidity, A650, 90 min; inhibition, % at 10 µM; 350,000 compounds, 0.052% hits; AID 588391, 2011;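 active = mean inhibition across replicates of 30% or more, whatever share of single replicates reach that level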
Target sequence (P07237 whole entry, looked up): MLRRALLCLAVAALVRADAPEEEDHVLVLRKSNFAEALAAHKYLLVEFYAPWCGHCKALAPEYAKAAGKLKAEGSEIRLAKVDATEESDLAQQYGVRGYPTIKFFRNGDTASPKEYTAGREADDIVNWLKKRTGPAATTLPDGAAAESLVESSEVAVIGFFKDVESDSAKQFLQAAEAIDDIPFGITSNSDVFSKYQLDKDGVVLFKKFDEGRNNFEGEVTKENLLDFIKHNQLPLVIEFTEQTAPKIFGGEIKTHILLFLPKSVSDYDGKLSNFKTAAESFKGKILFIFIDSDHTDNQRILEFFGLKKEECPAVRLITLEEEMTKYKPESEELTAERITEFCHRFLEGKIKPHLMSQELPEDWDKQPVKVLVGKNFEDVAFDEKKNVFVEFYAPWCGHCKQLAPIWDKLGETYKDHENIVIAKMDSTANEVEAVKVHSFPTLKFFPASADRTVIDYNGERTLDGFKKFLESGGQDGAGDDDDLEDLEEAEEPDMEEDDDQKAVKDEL
rRNA inh HTS: reduced GFP signal of wild-type E. coli, primary screen, bacterial rRNA inhibitor project, GFP/RFP fluorescence, OD600, single point | E. coli WT GFP vs humanized-ribosome RFP mutants, 24 h; stronger effect = lower value; DMSO median 0, no signal -100 | GFP signal change (wild-type ribosome), % (concentration not given with the values) | 350,000 compounds, 1.6% hits;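 active = significant combined selectivity score with lowered wild-type GFP, culture density cut under 30%, mutant RFP and density less affected; inactive = any of these conditions unmet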
ERp5 block: inhibitors of ERp5-driven insulin aggregation, primary screen, biochemical, turbidity, absorbance 650 nm, single point; Protein disulfide-isomerase A6 (Homo sapiens), Q15084; 90 min; inhibition, % at 9.99 µM; 350,000 compounds, 0.05% hits;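 active = mean replicate inhibition above about 25%, with every replicate also reaching it, limit read from the data, passing the limit was not always enough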
Starred values were filed as active, the others as inactive; [ ] = dose if it differs, or a comment. In the library only some 2.2% were active in any assay of this set; here they are far more common.

For Cc1ccc(C2(c3noc(CN(C)Cc4ccccn4)n3)CCCC2)cc1 the results were Env fusion inh 7.2, PvdQ inh -13.1, PDI inh 3.8, rRNA inh HTS -20.1 and ERp5 block 4.5.
N#Cc1ccc(CSc2nnc(COc3ccccc3)n2-c2ccccc2)cc1 was read as FN deposit inh 12.7, Env fusion inh 75.4*, PvdQ inh -9.5 and PDI inh -3.6.
CC[N+]1(C)CCC(=C2c3ccccc3CC(=O)c3sccc32)CC1 (configuration not stated) was read as FN deposit inh -2.9, Env fusion inh -16.3, PvdQ inh -10.4 and PDI inh -1.0.
`CC1Cc2ccccc2N1S(=O)(=O)c1cccc(C(=O)N2CC(=O)Nc3ccccc32)c1` (configuration not stated) gave FN deposit inh 2.8, Env fusion inh 26.6, PvdQ inh 5.2, PDI inh 13.7, rRNA inh HTS -37.3* and ERp5 block -3.3.
Screening CCOC(=O)[C@]12CCCC=C1N(Cc1cccc3ccccc13)C(=O)[C@H](CC(=O)NCc1cccc3ccccc13)C2 returned FN deposit inh 6.7, Env fusion inh -8.3 and ERp5 block 2.9.
Cc1ccc(NC(=O)c2ccc(Cl)c(S(=O)(=O)N3CCCCCC3)c2)nc1 was read as FN deposit inh 1.4, Env fusion inh 61.1*, PvdQ inh -6.4, PDI inh -2.8, rRNA inh HTS -0.2 and ERp5 block 5.0.
`COc1ccc(/C=N/OCC(=O)NC(c2ccccc2)c2ccccc2)cc1OC` gave FN deposit inh -2.0, Env fusion inh 62.0*, PvdQ inh -4.6, PDI inh -7.9, rRNA inh HTS 8.5 and ERp5 block -2.8.
Screening COc1cc(NC(=O)c2ccccc2)c(OC)cc1Cl returned PvdQ inh -14.1 and PDI inh -4.9.
Screening CN1CCN(C(=O)C[C@@H]2C[C@@H]3c4cc(NC(=O)NC5CCCC5)ccc4O[C@@H]3[C@@H](CO)O2)CC1 returned FN deposit inh 4.3, Env fusion inh 2.0[16.7 µM], rRNA inh HTS -1.2 and ERp5 block -5.0.
`CC1(C)c2ccccc2C(=O)c2ccccc21` gave Env fusion inh -16.2, PvdQ inh -7.7, PDI inh 2.2, rRNA inh HTS -22.0* and ERp5 block 6.6.
Screening O=C(Nc1cccc(Cl)c1)c1ccc(Cn2cc(Cl)cn2)cc1 returned FN deposit inh 0.8, Env fusion inh -31.3, PvdQ inh -6.2, PDI inh 3.0, rRNA inh HTS -26.1* and ERp5 block 2.3.
`COC(=O)[C@H](Cc1ccccc1)NC(=O)Cn1cnc(C(=O)Nc2ccc(C)c(C)c2)n1` gave FN deposit inh -8.3, Env fusion inh 69.2*, PvdQ inh 11.5, PDI inh 1.5, rRNA inh HTS 3.9 and ERp5 block -0.6.
Screening COCC(=O)N1C[C@H]2[C@@H](c3ccccc31)[C@@H](CO)N2C(=O)Nc1ccccc1Cl returned rRNA inh HTS 5.2 and ERp5 block 4.0.
`CCC(=O)N(C)C[C@@H]1Oc2ncc(-c3ccccc3C)cc2C(=O)N([C@H](C)CO)C[C@@H]1C` gave FN deposit inh 1.8, Env fusion inh -2.9[16.7 µM], rRNA inh HTS 0.9 and ERp5 block -1.9.
Screening N#C/C(=C\c1c[nH]c2ccccc12)C(=O)NC1CCCC1 returned FN deposit inh 2.1, Env fusion inh -16.2, PvdQ inh 8.5, PDI inh -1.9, rRNA inh HTS -35.5* and ERp5 block 2.6.
O=C(O)CC(CC(=O)Nc1ccc(N2CCOCC2)cc1)c1ccccc1 (configuration not stated) was read as FN deposit inh -3.3, Env fusion inh -6.4, PvdQ inh 2.1, PDI inh -0.3, rRNA inh HTS 4.4 and ERp5 block 4.8.
`CC=Cc1ccc2n(c1=O)C[C@H]1[C@H](CO)[C@@H](C(=O)NCCC)N(C(=O)CC)[C@@H]21` (mixture of isomers) gave rRNA inh HTS 1.7 and ERp5 block 2.1.
For CCOC(=O)c1ccccc1NC(=O)c1cccc2c1C(=O)N(C1CCN(C(=O)OCC)CC1)C2 the results were FN deposit inh -1.8, Env fusion inh -79.4, PvdQ inh -12.3, rRNA inh HTS 2.2 and ERp5 block -0.8.
Cc1cccc(C)c1NC(=O)C(c1ccc(C#N)cc1)n1c(=O)c(-c2cc3ccccc3[nH]2)nc2ccccc21 (configuration not stated) was read as FN deposit inh -1.2, Env fusion inh 75.3*, rRNA inh HTS 13.9 and ERp5 block -0.4.
COC(=O)[C@H](Cc1ccccc1)NCCCn1cnc(C(=O)Nc2ccc(C)c(C)c2)n1 was read as FN deposit inh 3.5, Env fusion inh 5.6, PvdQ inh -13.4, PDI inh 4.2, rRNA inh HTS -35.0* and ERp5 block -2.1.
For C[C@H](CO)N1C[C@H](C)[C@@H](CN(C)CC2CC2)Oc2c(NC(=O)CCC(F)(F)F)cccc2C1=O the results were rRNA inh HTS -1.2.
Screening N/C(=N\OC(=O)Cc1ccccc1)c1ccccc1Cl returned FN deposit inh 3.5, Env fusion inh -62.6, PvdQ inh 3.0, PDI inh -5.2, rRNA inh HTS -17.4* and ERp5 block -1.5.
`COc1ccc(CCN2C(=O)c3ccccc3C2c2nnnn2Cc2ccccc2)cc1OC` (configuration not stated) gave FN deposit inh -1.6, Env fusion inh 3.4, rRNA inh HTS -20.7* and ERp5 block 0.3.
Screening O=C(C[C@H]1C/C=C\C[C@@H](Cc2ccc(F)cc2)C(=O)O[C@H](c2ccccc2)CNC1=O)NCCO returned FN deposit inh 12.9, Env fusion inh 12.0, PvdQ inh -1.9, PDI inh 5.0, rRNA inh HTS 5.1 and ERp5 block 1.5.
For O=C(CCCN1C(=O)/C(=C\c2cccs2)SC1=S)NNC(=O)c1ccncc1 the results were FN deposit inh 0.4, Env fusion inh -4.3, PvdQ inh 3.9, PDI inh 3.9, rRNA inh HTS 12.2 and ERp5 block -5.9.
For COCC(=O)N1CC2(CN(Cc3cccnc3)C2)c2c(n(C)c3cc(OC)ccc23)[C@H]1CO the results were rRNA inh HTS 2.3 and ERp5 block -9.2.
CN(C)C(=O)C[C@@H]1CC[C@H]2[C@@H](COC[C@H](O)CN2Cc2ccc(C(F)(F)F)cc2)O1 was read as FN deposit inh -8.9, Env fusion inh -12.1[16.7 µM] and rRNA inh HTS 1.4.
`Cc1ccc(S(=O)(=O)N(C)C[C@H]2Oc3ccc(NC(=O)Cc4ccccc4)cc3CC(=O)N([C@H](C)CO)C[C@@H]2C)cc1` gave Env fusion inh 8.4[16.7 µM], rRNA inh HTS 0.0 and ERp5 block 0.0.
